# Source: PubChem (several laboratories)
# The list is not random: actives were taken first. Their share in the collection is about 2.9%.
# DDE Tn7 FP inh = DD(E)-Tn7 binding inhibition, primary FP screen; P02675; FP displacement of FITC-Tn7 peptide from fibrin DD(E); 0% = median of compound wells per plate; inhibition, % at 8.3 µM; 370,000 tested, 0.13% active;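 active = inhibition above the mean of compounds falling within the control limits plus 3 SD of them, cut at about 14% in these data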;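 also: 0% = plate median of compound wells and 100% = 10 µM Aha-Tn7 peptide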
# Target sequence (P02675 whole entry, looked up): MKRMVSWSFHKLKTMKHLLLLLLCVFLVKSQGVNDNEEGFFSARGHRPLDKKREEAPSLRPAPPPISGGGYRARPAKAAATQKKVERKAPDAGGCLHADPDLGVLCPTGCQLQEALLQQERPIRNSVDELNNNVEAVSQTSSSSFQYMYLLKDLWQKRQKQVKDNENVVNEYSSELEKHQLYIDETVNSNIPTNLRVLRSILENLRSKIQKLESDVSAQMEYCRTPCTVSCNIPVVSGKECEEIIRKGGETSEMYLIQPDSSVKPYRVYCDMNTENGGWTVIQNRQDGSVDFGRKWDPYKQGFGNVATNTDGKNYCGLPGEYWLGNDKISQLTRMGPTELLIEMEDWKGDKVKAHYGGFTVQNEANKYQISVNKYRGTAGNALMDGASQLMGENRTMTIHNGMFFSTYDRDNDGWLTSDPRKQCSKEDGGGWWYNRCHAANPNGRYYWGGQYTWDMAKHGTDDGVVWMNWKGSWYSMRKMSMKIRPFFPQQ
#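 Assay system: Human fibrin DD(E) protein | Medium: Tris buffer with calcium and detergent, pH 7.8 | Reagent: 0.1 µM fluorescent Tn7 | Compound dosing: Single point at 8.3 µM | Times: 10 min preincubation, 3 h with tracer, room temperature | Detection: Fluorescence polarization of the labelled Tn7 tracer | Controls: Aha-Tn7 high control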
# Tn6 DDE FP = DD(E)-Tn6 binding inhibition, primary FP screen. P02675. Fibrin DD(E) TRITC-Tn6 fluorescence polarization displacement. inhibition, % at 8.3 µM. 370,000 tested, 0.21% active. AID 720509;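 active = inhibition above a per-campaign cutoff: mean of compounds within control limits plus 3 SD, cut at about 15% in these data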;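 also: 0% = median of all compound wells on the plate and 100% = blocking peptide control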
# CendR NRP1 mod = modulators of CendR peptide binding to human neuropilin-1; O14786; FAM-RPARPAR peptide binding to NRP-1, fluorescence polarization; inhibition, % at 25 µM; 360,000 tested, 0.85% active; AID 602438;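 active = inhibition or corrected inhibition above about 18%, plus a signal ratio from 0.5 to 1.5, limit read from the data, passing the limit was not always enough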
# CRFBP-R2 agonist = CRF-BP/CRF-R2 complex agonism | HEK293 CRF-R2/CRF-BP, calcium dye fluorescence (FLIPR); percent of saturating CRF peptide response | activation, % at 13.2 µM | 350,000 tested, 0.46% active;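 active = activation of at least 50%, plus an integration ratio under a set limit after plate pattern correction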;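 also: plate controls were neutral control wells without compound for no effect and CRF at EC100 for full effect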
# CRFR2-BP antag = CRF-BP/CRF-R2 complex antagonism; inhibition, % at 11.8 µM; HEK293 CRF-R2/CRF-BP, CRF-induced calcium fluorescence; AID 588475; 350,000 tested, 0.59% active;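 active = inhibition of the ligand-induced calcium signal above about 50% at the single tested concentration, limit read from the data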
# KLK7 zymogen act = activates the human kallikrein-7 zymogen | P49862 | purified proKLK7, EDANS-DABCYL substrate fluorescence; 100% is mature enzyme control, 0% vehicle | activation, % at 7 µM | 370,000 tested, 0.9% active;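 active = activation above the mean of all tested compounds plus 3 SD, computed per campaign excluding outliers beyond control limits, cut at about 13% in these data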
# proKLK7 act conf = confirmation of human kallikrein-7 zymogen activators. shares compounds with KLK7 zymogen act. purified proKLK7, EDANS-DABCYL substrate fluorescence; scaled: vehicle 0, mature enzyme 100. activation, % at 7 µM. 3,200 tested, 68% active;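 active = activation, as change over the incubation, above the mean of all tested compounds plus 3 SD, cut at about 13% in these data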
# EDANS interfere = fluorescence interference counter-screen for KLK7 activators. shares compounds with KLK7 zymogen act. EDANS-DABCYL substrate fluorescence interference, no enzyme, 4 h; solvent 0%, active enzyme control 100%. activation, % at 7 µM. 3,200 tested, 80% active. AID 686952;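 active = activation above the all-compound mean plus 3 SD, ignoring values outside control-based bounds, cut at about 4.8% in these data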;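 also: value is the 4 h activation minus the activation read at time zero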
# K7 EDANS ctr = EDANS fluorescence interference in dose response, no enzyme | shares compounds with KLK7 zymogen act | EDANS-DABCYL peptide fluorescence interference | EC50, µM | 250 tested, 20% active;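 active = compounds that raise the fluorescence signal in this interference counterscreen, with EC50 at or below 10 µM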;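 also: intact quenched peptide substrate alone read at 355 nm excitation and 520 nm emission; signal is fluorescence gain from T0 to T4 after four hours at room temperature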
# * marks the source's active call; other numbers are inactive results; i = inactive; / = no result shown.
SMILES,DDE Tn7 FP inh,Tn6 DDE FP,CendR NRP1 mod,CRFBP-R2 agonist,CRFR2-BP antag,KLK7 zymogen act,proKLK7 act conf,EDANS interfere,others
Nc1cccc2c1C(=O)N(C(=O)c1ccc(Cl)c(S(=O)(=O)N3CCCCCC3)c1)C2=O,-1,3,-8,0,0,18*,217*,233*,
CCCCC[n+]1cccc2c3ccccc3ccc21,-10,2,11,-1,0,26*,16*,17*,
COc1cc(/C=C2/SC(=O)NC2=O)ccc1OCc1ccccc1,1,-15,-24,-8,-7,-1,/,/,
CC(C)CN1CN2Cc3cc(F)ccc3C2CS1(=O)=O (stereo not drawn),-3,3,/,/,/,0,/,/,
O=C(NCCCN1CCOCC1)c1cc2nc(-c3ccco3)cc(C(F)(F)F)n2n1,-6,0,7,2,3,15*,14*,11*,K7 EDANS ctr=>70
COc1cc(C=NN2CCN(C(c3ccccc3)c3ccccc3)CC2)cc(OC)c1OC(C)=O,-6,-6,/,/,/,0,/,/,
CCOc1c2ccoc2nc2c(OC)c(OC)ccc12,-2,-7,-5,0,15,13*,9,14*,
O=C(O)c1cc2c(s1)-c1ccccc1OC2,-3,-2,7,0,-11,34*,77*,73*,
Cc1cccc2c1-c1sc(C(=O)N3CCCCC3)cc1CO2,5,2,-7,-1,1,-21,/,/,
COc1ccccc1N(CC(=O)N1CCCC1)S(=O)(=O)c1ccc(C)cc1,4,2,-16,0,22,0,/,/,
c1ccc(CN2CCN(c3cnc4ccccc4n3)CC2)cc1,-9,-4,9,0,-8,1,/,/,
COc1cccc(Nc2ccc(C(=O)O)cc2N)c1,4,2,10,0,6,30*,3,0,
CC1(C)c2[nH]c3ccccc3c2C[C@@H]2C(=O)N(Cc3ccccc3)C(=O)N21,-3,0,14,3,-15,-1,/,/,
O=C(Nc1nc2ncccn2c1-c1ccc(F)c(F)c1)c1ccc(F)cc1,-7,-6,/,/,/,10,/,/,
Cc1ccc(CNC(=O)c2c(-c3ccccc3Cl)noc2C)cc1,0,-4,-1,-1,17,-1,/,/,
CCNC(=O)N(C)[C@H]1C[C@H]2c3[nH]c4c(-c5cccc(C)c5)cccc4c3CCN2C[C@H]1[C@H](C)O,-4,3,/,/,/,0,/,/,
O=C(Nc1c(-c2ccc(F)cc2)nc2ncccn12)C1CC1,-4,4,/,/,/,25*,36*,38*,
Cc1cc(=O)oc2cc(OCC(=O)N3CCN(C(=O)c4ccco4)CC3)ccc12,6,-3,8,1,-12,-1,/,/,
CCc1ccccc1NC(=O)CSc1nc2n[nH]c(C)c2c(=N)n1-c1ccc(OC)cc1,-1,-14,3,-1,1,31*,20*,16*,K7 EDANS ctr=3.3*
CN(C(=O)Nc1ccc(F)cc1)[C@H]1C[C@H]2c3[nH]c4ccccc4c3CCN2C(=O)[C@H]1CO,2,4,-9,0,3,2,/,/,
CCOCCCn1c(=NC(C)=O)c(C#N)cc2c(=O)n3ccccc3nc21,2,7,-1,-2,2,23*,6,17*,
COc1ccc(C)cc1S(=O)(=O)Nc1cccc(-c2cn3cccnc3n2)c1,-1,1,-10,-3,-13,18*,-18,-25,
Cc1ccc(C(=O)NCC(=O)NCCSc2ccc(Br)cc2)cc1,1,5,4,0,7,0,/,/,
O=C(NC1CCCC1)[C@@H]1CCCN1C(=O)[C@@H](NS(=O)(=O)c1ccc(F)cc1F)c1ccccc1,2,-5,/,/,/,0,/,/,
C[C@H]1[C@@H](OC(=O)Nc2ccccc2C(F)(F)F)CC[C@@]23CCCN2C(=O)CCC[C@@H]13,-6,2,/,/,/,/,/,/,
SMILES,DDE Tn7 FP inh,Tn6 DDE FP,CendR NRP1 mod,CRFBP-R2 agonist,CRFR2-BP antag,KLK7 zymogen act,proKLK7 act conf,EDANS interfere,others
COc1ccc(OC)c2c1C(=O)CC2C (stereo not drawn),1,5,-4,-3,22,43*,49*,49*,
COc1ccc(C=O)cc1COc1ccccc1F,-1,6,7,-3,7,0,/,/,
O=C(Nc1c(-c2ccccc2)nc2ncccn12)C1CC1,-7,-4,/,/,/,28*,28*,34*,
O=C(O)CNC(=O)CC1S/C(=N/N=C/c2ccccc2O)NC1=O (stereo not drawn),7,2,1,0,4,21*,34*,41*,
N#Cc1c(-c2ccco2)cc(-c2ccccn2)nc1N,9,-4,-28,1,-28,13*,41*,40*,
CC(=O)N1CCC2(CC1)CC(=O)c1cc(OCC(=O)NCc3ccco3)ccc1O2,4,1,7,0,1,28*,48*,49*,
CCOC(=O)[C@@]12CCC3=C1N(CCC3)C(=O)[C@H](CC(=O)N1CCCC1)C2,4,7,/,/,/,0,/,/,
C=CCOc1ccc2c(OC)c3ccoc3nc2c1OC,0,-7,11,-1,10,19*,-6,-17,
O=C1CC(N2CCCC2)=NC(=O)N1c1ccc(Br)cc1,-6,6,/,/,/,0,/,/,
CC(=O)Nc1cccc(C(=O)Oc2cccc(C)c2)c1O,0,-3,2,-3,16,40*,48*,51*,
Cc1ccc2cc3cc(C(=O)NCCCN4CCCC4=O)oc3nc2c1,2,5,0,-2,-5,17*,9,7.5*,
COc1ccc(-c2cc(C(=O)N(C)CC(=O)Nc3ccccc3Br)c3ccccc3n2)cc1OC,3,0,-2,-1,2,5,/,/,
COC(=O)c1ccc(Cn2nc(C)c(Br)c2C)cc1,-4,-1,12,-4,28,0,/,/,
O=C(c1ccc(Cn2c(=S)[nH]c3ccc(N4CCOCC4)cc3c2=O)cc1)N1CCC(N2CCCCC2)CC1,0,-1,-5,0,4,28*,-34,-41,
